According to ChEMBL document CHEMBL4152188, “Design, synthesis and biological evaluation of C(4) substituted monobactams as antibacterial agents against multidrug-resistant Gram-negative bacteria” (Eur J Med Chem, 2018):
In brackets after ≈: the same amount, converted by molar mass.

How the values were obtained:
Assay type in all cases: functional
[1] = test system: Pseudomonas aeruginosa; assay: Antibacterial activity against IMP-4 producing Pseudomonas aeruginosa isolate 207272 after 18 hrs by CLSI broth microdilution method; conditions: isolate 207272, 18 h
[2] = test system: Pseudomonas aeruginosa; assay: Selectivity index, ratio of MIC for against IMP-4 producing Pseudomonas aeruginosa isolate 212886 to MIC for against IMP-4 producing Pseudomonas aeruginosa isolate 212886 in presence of BPL
[3] = test system: Escherichia coli; assay: Antibacterial activity against Escherichia coli isolate 210737 after 18 hrs in presence of BPL by CLSI broth microdilution method; conditions: isolate 210737, 18 h
Outline: (§1)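 CLSI broth microdilution against clinical isolates (ESBL E. coli, KPC-2 MDR K. pneumoniae, IMP-4 MDR P. aeruginosa; five per species). Iron limitation: Mueller-Hinton broth supplemented with 16 mg/liter 2,2'-bipyridyl to complex iron and induce iron uptake systems. Read-out: MIC.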

[4] = test system: Escherichia coli; assay: Antibacterial activity against extended-spectrum beta-lactamase producing Escherichia coli isolate 209285 after 18 hrs by CLSI broth microdilution method; conditions: isolate 209285, 18 h
[5] = test system: Klebsiella pneumoniae; assay: Antibacterial activity against KPC-2 producing Klebsiella pneumoniae isolate 212229 after 18 hrs in presence of BPL by CLSI broth microdilution method; conditions: isolate 212229, 18 h; outline: as §1
[6] = test system: Klebsiella pneumoniae; assay: Antibacterial activity against KPC-2 producing Klebsiella pneumoniae isolate 212423 after 18 hrs by CLSI broth microdilution method; conditions: isolate 212423, 18 h
[7] = test system: Pseudomonas aeruginosa; assay: Antibacterial activity against IMP-4 producing Pseudomonas aeruginosa isolate 209321 after 18 hrs by CLSI broth microdilution method; conditions: isolate 209321, 18 h
[8] = test system: Pseudomonas aeruginosa; assay: Antibacterial activity against IMP-4 producing Pseudomonas aeruginosa isolate 208247 after 18 hrs by CLSI broth microdilution method; conditions: isolate 208247, 18 h
[9] = test system: Escherichia coli; assay: Selectivity index, ratio of MIC for against extended-spectrum beta-lactamase producing Escherichia coli isolate 208687 to MIC for extended-spectrum beta-lactamase producing Escherichia coli isolate 208687 in presence of BPL
[10] = test system: Klebsiella pneumoniae; assay: Antibacterial activity against KPC-2 producing Klebsiella pneumoniae isolate 212232 after 18 hrs in presence of BPL by CLSI broth microdilution method; conditions: isolate 212232, 18 h; outline: as §1
[11] = test system: Escherichia coli; assay: Selectivity index, ratio of MIC for against extended-spectrum beta-lactamase producing Escherichia coli isolate 212648 to MIC for extended-spectrum beta-lactamase producing Escherichia coli isolate 212648 in presence of BPL
[12] = test system: Escherichia coli; assay: Selectivity index, ratio of MIC for against extended-spectrum beta-lactamase producing Escherichia coli isolate 209285 to MIC for extended-spectrum beta-lactamase producing Escherichia coli isolate 209285 in presence of BPL
[13] = test system: Escherichia coli; assay: Antibacterial activity against Escherichia coli isolate 210737 after 18 hrs by CLSI broth microdilution method; conditions: isolate 210737, 18 h
[14] = test system: Klebsiella pneumoniae; assay: Antibacterial activity against KPC-2 producing Klebsiella pneumoniae isolate 209735 after 18 hrs in presence of BPL by CLSI broth microdilution method; conditions: isolate 209735, 18 h; outline: as §1
[15] = test system: Klebsiella pneumoniae; assay: Antibacterial activity against KPC-2 producing Klebsiella pneumoniae isolate 212232 after 18 hrs by CLSI broth microdilution method; conditions: isolate 212232, 18 h
[16] = test system: Pseudomonas aeruginosa; assay: Antibacterial activity against IMP-4 producing Pseudomonas aeruginosa isolate 212886 after 18 hrs in presence of BPL by CLSI broth microdilution method; conditions: isolate 212886, 18 h; outline: as §1
[17] = test system: Escherichia coli; assay: Antibacterial activity against extended-spectrum beta-lactamase producing Escherichia coli isolate 212648 after 18 hrs by CLSI broth microdilution method; conditions: isolate 212648, 18 h
[18] = test system: Pseudomonas aeruginosa; assay: Selectivity index, ratio of MIC for against IMP-4 producing Pseudomonas aeruginosa isolate 209321 to MIC for against IMP-4 producing Pseudomonas aeruginosa isolate 209321 in presence of BPL
[19] = test system: Pseudomonas aeruginosa; assay: Antibacterial activity against IMP-4 producing Pseudomonas aeruginosa isolate 212886 after 18 hrs by CLSI broth microdilution method; conditions: isolate 212886, 18 h
[20] = test system: Pseudomonas aeruginosa; assay: Antibacterial activity against IMP-4 producing Pseudomonas aeruginosa isolate 209471 after 18 hrs by CLSI broth microdilution method; conditions: isolate 209471, 18 h
[21] = test system: Escherichia coli; assay: Antibacterial activity against extended-spectrum beta-lactamase producing Escherichia coli isolate 209285 after 18 hrs in presence of BPL by CLSI broth microdilution method; conditions: isolate 209285, 18 h; outline: as §1
[22] = test system: Klebsiella pneumoniae; assay: Antibacterial activity against KPC-2 producing Klebsiella pneumoniae isolate 209632 after 18 hrs in presence of BPL by CLSI broth microdilution method; conditions: isolate 209632, 18 h; outline: as §1
[23] = test system: Escherichia coli; assay: Selectivity index, ratio of MIC for against extended-spectrum beta-lactamase producing Escherichia coli isolate 106342 to MIC for extended-spectrum beta-lactamase producing Escherichia coli isolate 106342 in presence of BPL
[24] = test system: Pseudomonas aeruginosa; assay: Antibacterial activity against IMP-4 producing Pseudomonas aeruginosa isolate 209471 after 18 hrs in presence of BPL by CLSI broth microdilution method; conditions: isolate 209471, 18 h; outline: as §1
[25] = test system: Pseudomonas aeruginosa; assay: Antibacterial activity against IMP-4 producing Pseudomonas aeruginosa isolate 209321 after 18 hrs in presence of BPL by CLSI broth microdilution method; conditions: isolate 209321, 18 h; outline: as §1
[26] = test system: Pseudomonas aeruginosa; assay: Selectivity index, ratio of MIC for against IMP-4 producing Pseudomonas aeruginosa isolate 207272 to MIC for against IMP-4 producing Pseudomonas aeruginosa isolate 207272 in presence of BPL
[27] = test system: Pseudomonas aeruginosa; assay: Selectivity index, ratio of MIC for against IMP-4 producing Pseudomonas aeruginosa isolate 209471 to MIC for against IMP-4 producing Pseudomonas aeruginosa isolate 209471 in presence of BPL
[28] = test system: Pseudomonas aeruginosa; assay: Antibacterial activity against IMP-4 producing Pseudomonas aeruginosa isolate 207272 after 18 hrs in presence of BPL by CLSI broth microdilution method; conditions: isolate 207272, 18 h; outline: as §1
[29] = test system: Klebsiella pneumoniae; assay: Antibacterial activity against KPC-2 producing Klebsiella pneumoniae isolate 209735 after 18 hrs by CLSI broth microdilution method; conditions: isolate 209735, 18 h
[30] = test system: Pseudomonas aeruginosa; assay: Selectivity index, ratio of MIC for against IMP-4 producing Pseudomonas aeruginosa isolate 208247 to MIC for against IMP-4 producing Pseudomonas aeruginosa isolate 208247 in presence of BPL
[31] = test system: Klebsiella pneumoniae; assay: Selectivity index, ratio of MIC for against KPC-2 producing Klebsiella pneumoniae isolate 209735 to MIC for against KPC-2 producing Klebsiella pneumoniae isolate 209735 in presence of BPL
[32] = test system: Escherichia coli; assay: Antibacterial activity against extended-spectrum beta-lactamase producing Escherichia coli isolate 212648 after 18 hrs in presence of BPL by CLSI broth microdilution method; conditions: isolate 212648, 18 h; outline: as §1
[33] = test system: Klebsiella pneumoniae; assay: Selectivity index, ratio of MIC for against KPC-2 producing Klebsiella pneumoniae isolate 212423 to MIC for against KPC-2 producing Klebsiella pneumoniae isolate 212423 in presence of BPL
[34] = test system: Klebsiella pneumoniae; assay: Antibacterial activity against KPC-2 producing Klebsiella pneumoniae isolate 212423 after 18 hrs in presence of BPL by CLSI broth microdilution method; conditions: isolate 212423, 18 h; outline: as §1
[35] = test system: Escherichia coli; assay: Antibacterial activity against extended-spectrum beta-lactamase producing Escherichia coli isolate 106342 after 18 hrs by CLSI broth microdilution method; conditions: isolate 106342, 18 h
[36] = test system: Pseudomonas aeruginosa; assay: Antibacterial activity against IMP-4 producing Pseudomonas aeruginosa isolate 208247 after 18 hrs in presence of BPL by CLSI broth microdilution method; conditions: isolate 208247, 18 h; outline: as §1
[37] = test system: Escherichia coli; assay: Selectivity index, ratio of MIC for against Escherichia coli isolate 210737 to MIC for Escherichia coli isolate 210737 in presence of BPL
[38] = test system: Klebsiella pneumoniae; assay: Selectivity index, ratio of MIC for against KPC-2 producing Klebsiella pneumoniae isolate 209632 to MIC for against KPC-2 producing Klebsiella pneumoniae isolate 209632 in presence of BPL
[39] = test system: Escherichia coli; assay: Antibacterial activity against extended-spectrum beta-lactamase producing Escherichia coli isolate 208687 after 18 hrs in presence of BPL by CLSI broth microdilution method; conditions: isolate 208687, 18 h; outline: as §1
[40] = test system: Klebsiella pneumoniae; assay: Selectivity index, ratio of MIC for against KPC-2 producing Klebsiella pneumoniae isolate 212232 to MIC for against KPC-2 producing Klebsiella pneumoniae isolate 212232 in presence of BPL
[41] = test system: Escherichia coli; assay: Antibacterial activity against extended-spectrum beta-lactamase producing Escherichia coli isolate 208687 after 18 hrs by CLSI broth microdilution method; conditions: isolate 208687, 18 h
[42] = test system: Klebsiella pneumoniae; assay: Antibacterial activity against KPC-2 producing Klebsiella pneumoniae isolate 212229 after 18 hrs by CLSI broth microdilution method; conditions: isolate 212229, 18 h
[43] = test system: Escherichia coli; assay: Antibacterial activity against extended-spectrum beta-lactamase producing Escherichia coli isolate 106342 after 18 hrs in presence of BPL by CLSI broth microdilution method; conditions: isolate 106342, 18 h; outline: as §1
[44] = test system: Klebsiella pneumoniae; assay: Selectivity index, ratio of MIC for against KPC-2 producing Klebsiella pneumoniae isolate 212229 to MIC for against KPC-2 producing Klebsiella pneumoniae isolate 212229 in presence of BPL
[45] = test system: Klebsiella pneumoniae; assay: Antibacterial activity against KPC-2 producing Klebsiella pneumoniae isolate 209632 after 18 hrs by CLSI broth microdilution method; conditions: isolate 209632, 18 h

Question: With `CC(C)C(O/N=C(\C(=O)N[C@@H]1C(=O)N(S(=O)(=O)O)[C@@H]1CN1CCNC1=O)c1csc(N)n1)c1cc(=O)c(O)cn1O` (stereo not given in full) as the molecule, how does the MIC [1] read?
Answer: 32 µg/mL (≈ 52.1 µM)

Question: And the “Selectivity Index” value [2]?
Answer: 1

Question: And the MIC [3]?
Answer: 0.25 µg/mL

Question: What about the MIC [4] of the same molecule?
Answer: 1 µg/mL (≈ 1.63 µM)

Question: What about the MIC [5] of the same molecule?
Answer: 0.125 µg/mL

Question: And the MIC [6]?
Answer: 0.5 µg/mL (≈ 0.814 µM)

Question: And the MIC [7]?
Answer: 32 µg/mL (≈ 52.1 µM)

Question: What about the MIC [8] of the same molecule?
Answer: 64 µg/mL (≈ 104 µM)

Question: And the “Selectivity Index” value [9]?
Answer: 2

Question: What about the MIC [10] of the same molecule?
Answer: 0.25 µg/mL

Question: What about the “Selectivity Index” value [11] of the same molecule?
Answer: 1

Question: What about the “Selectivity Index” value [12] of the same molecule?
Answer: 4

Question: What about the MIC [13] of the same molecule?
Answer: 0.5 µg/mL (≈ 0.814 µM)

Question: What about the MIC [14] of the same molecule?
Answer: 4 µg/mL

Question: What about the MIC [15] of the same molecule?
Answer: 1 µg/mL (≈ 1.63 µM)

Question: And the MIC [16]?
Answer: 32 µg/mL

Question: What about the MIC [17] of the same molecule?
Answer: 2 µg/mL (≈ 3.25 µM)

Question: And the “Selectivity Index” value [18]?
Answer: 1

Question: And the MIC [19]?
Answer: 32 µg/mL (≈ 52.1 µM)

Question: What about the MIC [20] of the same molecule?
Answer: 32 µg/mL (≈ 52.1 µM)

Question: What about the MIC [21] of the same molecule?
Answer: 0.25 µg/mL

Question: And the MIC [22]?
Answer: 4 µg/mL

Question: And the “Selectivity Index” value [23]?
Answer: 1

Question: And the MIC [24]?
Answer: 32 µg/mL

Question: And the MIC [25]?
Answer: 32 µg/mL

Question: What about the “Selectivity Index” value [26] of the same molecule?
Answer: 1

Question: What about the “Selectivity Index” value [27] of the same molecule?
Answer: 1

Question: And the MIC [28]?
Answer: 32 µg/mL

Question: What about the MIC [29] of the same molecule?
Answer: 16 µg/mL (≈ 26 µM)

Question: What about the “Selectivity Index” value [30] of the same molecule?
Answer: 1

Question: And the “Selectivity Index” value [31]?
Answer: 4

Question: And the MIC [32]?
Answer: 2 µg/mL

Question: What about the “Selectivity Index” value [33] of the same molecule?
Answer: 4

Question: And the MIC [34]?
Answer: 0.125 µg/mL

Question: And the MIC [35]?
Answer: 1 µg/mL (≈ 1.63 µM)

Question: And the MIC [36]?
Answer: 64 µg/mL

Question: And the “Selectivity Index” value [37]?
Answer: 2

Question: What about the “Selectivity Index” value [38] of the same molecule?
Answer: 1

Question: What about the MIC [39] of the same molecule?
Answer: 0.5 µg/mL

Question: What about the “Selectivity Index” value [40] of the same molecule?
Answer: 4

Question: What about the MIC [41] of the same molecule?
Answer: 1 µg/mL (≈ 1.63 µM)

Question: What about the MIC [42] of the same molecule?
Answer: 0.25 µg/mL (≈ 0.407 µM)

Question: What about the MIC [43] of the same molecule?
Answer: 1 µg/mL

Question: What about the “Selectivity Index” value [44] of the same molecule?
Answer: 2

Question: What about the MIC [45] of the same molecule?
Answer: 4 µg/mL (≈ 6.51 µM)
